Reference: ChEMBL document CHEMBL2040792, “New chromene scaffolds for adenosine A(2A) receptors: synthesis, pharmacology and structure-activity relationships” (Eur J Med Chem, 2012)

Assays:
[1] = target: T1, Adenosine receptor A2b (Homo sapiens) (UniProt P29275); test: Displacement of [3H]DPCPX from human adenosine A2B receptor expressed in HEK293 cells at 10 uM after 30 mins by beta scintillation counting; assay type: cell-based
T1 sequence (whole entry): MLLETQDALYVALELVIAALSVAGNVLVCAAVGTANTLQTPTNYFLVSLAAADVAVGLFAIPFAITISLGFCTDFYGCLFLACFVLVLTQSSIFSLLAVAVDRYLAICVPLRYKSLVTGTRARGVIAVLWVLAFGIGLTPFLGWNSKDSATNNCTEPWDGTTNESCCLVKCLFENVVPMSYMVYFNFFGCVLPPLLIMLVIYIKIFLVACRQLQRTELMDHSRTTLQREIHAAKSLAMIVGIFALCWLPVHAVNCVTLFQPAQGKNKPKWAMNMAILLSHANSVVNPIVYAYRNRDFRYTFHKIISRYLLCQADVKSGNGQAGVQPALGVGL
Method in brief: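 Percent inhibition at 10 µM in HEK-293-A2B membranes (18 µg protein), pH 6.5 Tris buffer with benzamidine, bacitracin and adenosine deaminase. 35 nM [3H]DPCPX, 30 min at 25 °C, in duplicate. Nonspecific binding with 400 µM NECA.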

[2] = target: T2, Adenosine receptor A3 (Homo sapiens) (UniProt P0DMS8); test: Displacement of [3H]NECA from human adenosine A3 receptor expressed in human HeLa cells at 10 uM after 180 mins by beta scintillation counting; assay type: cell-based
T2 sequence (whole entry): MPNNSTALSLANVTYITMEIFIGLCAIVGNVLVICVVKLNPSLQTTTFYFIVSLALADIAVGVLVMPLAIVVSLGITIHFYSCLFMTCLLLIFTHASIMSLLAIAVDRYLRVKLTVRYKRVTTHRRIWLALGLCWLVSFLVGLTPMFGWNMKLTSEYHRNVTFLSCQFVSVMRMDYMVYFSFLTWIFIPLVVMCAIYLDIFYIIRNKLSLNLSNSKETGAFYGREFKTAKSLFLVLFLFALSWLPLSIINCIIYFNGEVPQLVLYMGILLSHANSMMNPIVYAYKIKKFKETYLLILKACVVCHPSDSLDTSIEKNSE
Method in brief: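 HeLa-A3 membranes (90 µg protein) in 50 mM Tris-HCl, 1 mM EDTA, 5 mM MgCl2, 2 UI/mL adenosine deaminase, pH 7.4. Test compound at 10 µM with 30 nM [3H]NECA, 180 min at 25 °C, in triplicate. Nonspecific binding with 100 µM (R)-PIA. Percent inhibition read after GF/B filtration.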

[3] = target: T3, Adenosine receptor A1 (Homo sapiens) (UniProt P30542); test: Displacement of [3H]DPCPX from human adenosine A1 receptor expressed in CHO cells at 10 uM after 60 mins by beta scintillation counting; assay type: cell-based
T3 sequence (whole entry): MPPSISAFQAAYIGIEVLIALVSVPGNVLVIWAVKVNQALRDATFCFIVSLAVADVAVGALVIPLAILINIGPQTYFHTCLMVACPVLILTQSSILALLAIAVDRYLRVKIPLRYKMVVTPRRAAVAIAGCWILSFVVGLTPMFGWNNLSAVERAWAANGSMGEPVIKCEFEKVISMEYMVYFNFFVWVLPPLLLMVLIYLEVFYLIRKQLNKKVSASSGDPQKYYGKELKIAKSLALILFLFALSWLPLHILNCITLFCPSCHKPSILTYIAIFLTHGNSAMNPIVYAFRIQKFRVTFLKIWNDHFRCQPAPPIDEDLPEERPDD
Method in brief: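 CHO-A1 membranes (15 µg protein) in Hepes/NaCl/MgCl2 buffer with adenosine deaminase, pH 7.4. Test compound at 10 µM with 2 nM [3H]DPCPX, 60 min at 25 °C, in duplicate. Nonspecific binding with 10 µM (R)-PIA. Percent inhibition read after filtration.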

Adenosine receptor A2a [4] = target: T4, Adenosine receptor A2a (Homo sapiens, UniProt P29274); test: Displacement of [3H]ZM241385 from human adenosine A2A receptor expressed in human HeLa cells at 10 uM after 30 mins by beta scintillation counting; assay type: cell-based
Method in brief: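 Single-point screen at 10 µM on HeLa-A2A membranes (10 µg protein), Tris/EDTA/MgCl2 buffer with adenosine deaminase, pH 7.4. 3 nM [3H]ZM241385, 30 min at 25 °C, in duplicate. Nonspecific binding with 50 µM NECA. Percent inhibition.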

Adenosine receptor A2a [5] = target: T4, Adenosine receptor A2a; test: Displacement of [3H]ZM241385 from human adenosine A2A receptor expressed in human HeLa cells after 30 mins by beta scintillation counting; assay type: cell-based
Method in brief: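 HeLa-A2A membranes (10 µg protein) in 50 mM Tris-HCl, 1 mM EDTA, 10 mM MgCl2, 2 UI/mL adenosine deaminase, pH 7.4, with 3 nM [3H]ZM241385. Nonspecific binding with 50 µM NECA. Incubated 30 min at 25 °C, in duplicate. Six concentrations (10 nM-100 µM); IC50 by nonlinear regression, converted to Ki by Cheng-Prusoff.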

Adenosine receptor A2b = target: T5, Adenosine receptor A2b (Homo sapiens, UniProt P29275); test: Displacement of [3H]DPCPX from human adenosine A2B receptor expressed in HEK293 cells after 30 mins by beta scintillation counting; assay type: cell-based
T5 sequence (P29275 whole entry): T1 sequence (whole entry)
Method in brief: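 HEK-293-A2B membranes (18 µg protein) in 50 mM Tris-HCl, 1 mM EDTA, 10 mM MgCl2, 0.1 mM benzamidine, 10 µg/mL bacitracin, 2 UI/mL adenosine deaminase, pH 6.5, with 35 nM [3H]DPCPX. Nonspecific binding with 400 µM NECA. Incubated 30 min at 25 °C, in duplicate. Six concentrations (10 nM-100 µM); IC50 by nonlinear regression, Ki by Cheng-Prusoff.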

Adenosine receptor A2a [6] = target: T4, Adenosine receptor A2a; test: Antagonist activity at human adenosine A2A receptor expressed in CHO cells assessed as inhibition of NECA-induced cAMP accumulation incubated for 15 mins prior to NECA-induction measured after 15 mins by enzyme immunoassay relative to control; assay type: functional, cell-based
Method in brief: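 Stably transfected CHO cells grown with dialyzed FBS, washed in DMEM F-12 with 25 mM HEPES pH 7.4 and 30 μM rolipram. Antagonist preincubated 15 min, then NECA (0.1 nM-1 mM) added for a further 15 min. cAMP measured by enzyme immunoassay. NECA curves fitted to a sigmoidal equation; pKB derived from the EC50 shift at one antagonist concentration.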

T4 sequence (P29274 whole entry): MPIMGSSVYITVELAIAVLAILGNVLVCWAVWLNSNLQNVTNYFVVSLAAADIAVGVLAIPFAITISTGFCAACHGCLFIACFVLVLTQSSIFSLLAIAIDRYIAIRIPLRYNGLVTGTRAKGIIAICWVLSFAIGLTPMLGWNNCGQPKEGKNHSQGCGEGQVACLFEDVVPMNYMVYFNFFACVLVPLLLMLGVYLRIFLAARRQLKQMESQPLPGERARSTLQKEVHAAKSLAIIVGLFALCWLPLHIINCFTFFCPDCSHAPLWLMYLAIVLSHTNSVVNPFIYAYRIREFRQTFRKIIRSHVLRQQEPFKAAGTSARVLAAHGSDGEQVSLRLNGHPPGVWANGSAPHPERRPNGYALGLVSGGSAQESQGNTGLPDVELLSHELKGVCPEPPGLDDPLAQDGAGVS

Compound	inhibition [1] [%]	inhibition [2] [%]	inhibition [3] [%]	inhibition (Adenosine receptor A2a [4]) [%]	Ki (Adenosine receptor A2a [5]) [nM]	Ki (Adenosine receptor A2b) [nM]	pKb (Adenosine receptor A2a [6])
O=C(NC1CCCC1)c1cc2ccccc2oc1=O	18	20	16	1			
COc1cccc2cc(C(=O)Nc3c(C#N)ncn3-c3ccc(C#N)cc3)c(=N)oc12	10	1	18	41			
COc1cc(Br)cc2cc(C(=O)NCCCO)c(=N)oc12	30	23	31	16			
O=C(NCC(O)CO)c1cc2cc(Cl)ccc2oc1=O (configuration not stated)	23	1	21	2			
COc1cccc2cc(C(=O)Nc3c(C#N)ncn3-c3ccc(F)cc3)c(=N)oc12	30	20	46	> 70	631		6.02
CCC(CO)NC(=O)c1cc2cc(Cl)ccc2oc1=N (configuration not stated)	9	0	7	15			
N=c1oc2ccc(Br)cc2cc1C(=O)NCC(O)CO (configuration not stated)	4	10	11	8			
N=c1oc2ccc(Br)cc2cc1C(=O)NCCCO	25	17	32	14			
COc1cccc2cc(C(=O)Nc3c(C#N)ncn3-c3ccccc3)c(=N)oc12	9	40	33	> 70	1000		
O=C(NCCCN1CCN(CCCNC(=O)c2cc3ccccc3oc2=O)CC1)c1cc2ccccc2oc1=O	22	15	9	1			
CCC(CO)NC(=O)c1cc2cc(Br)ccc2oc1=N (configuration not stated)	4	24	20	3			
N=c1oc2ccc(Br)cc2cc1C(=O)NCCO	15	0	26	6			
COc1cccc2c1OC(C)(O)C(C(C)=O)=C2 (configuration not stated)	24	30	6	10			
COc1ccc(-n2cnc(C#N)c2NC(=O)c2cc3cccc(OC)c3oc2=N)cc1	5	42	37	58			
N=c1oc2ccc(Br)cc2cc1C(=O)NC1CCCCC1	10	8	5	1			
O=C(O)CNC(=O)c1cc2ccccc2oc1=O	9	0	1	2			
N=c1oc2ccc(Br)cc2cc1C(=O)NC1CCCC1	28	0	17	5			

Second part, the compound after the results:

inhibition [1] [%]	inhibition [2] [%]	inhibition [3] [%]	inhibition (Adenosine receptor A2a [4]) [%]	Ki (Adenosine receptor A2a [5]) [nM]	Ki (Adenosine receptor A2b) [nM]	pKb (Adenosine receptor A2a [6])	Compound
24	8	18	1				O=C(NCCCO)c1cc2cccc(O)c2oc1=O
> 70	13	44	> 70	1000	1260		COc1cccc2cc(C(=O)NCCCCCO)c(=N)oc12
51	15	40	> 70	1580			CCOC(CNC(=O)c1cc2cccc(OC)c2oc1=N)OCC
28	18	19	24				COc1cccc2cc(C(=O)NC(CO)(CO)CO)c(=N)oc12
65	23	47	> 70	1000			COc1cccc2cc(C(=O)NCCO)c(=N)oc12
> 70	11	31	> 70	398	10000		COc1cccc2cc(C(=O)NCCCNC(=O)c3cc4cccc(OC)c4oc3=N)c(=N)oc12
18	0	45	65				COCCNC(=O)c1cc2cccc(OC)c2oc1=O
7	1	12	1				COc1cccc2cc(C(=O)NCCO)c(=O)oc12
29	22	4	11				O=C(NCC(O)CO)c1cc2cccc(O)c2oc1=O (configuration not stated)
24	3	12	6				COc1cccc2cc(C(=O)N[C@@H](CO)C(=O)O)c(=O)oc12
9	13	17	10				COCCNC(=O)c1cc2cc(Cl)ccc2oc1=N
42	1	47	> 70	631			COc1cccc2cc(C(=O)NCCCO)c(=N)oc12
25	1	14	7				COc1cccc2cc(C(=O)NCC(O)CO)c(=O)oc12 (configuration not stated)
> 70	8	55	> 70	501	1000		COc1cccc2cc(C(=O)NCC(O)c3ccccc3)c(=N)oc12 (configuration not stated)
15	1	10	1				COc1cccc2cc(C(C)=O)c(=O)oc12
35	15	27	13				COc1cccc2cc(C(=O)NCC(=O)O)c(=O)oc12
39	6	24	66				CCC(CO)NC(=O)c1cc2cccc(OC)c2oc1=N (configuration not stated)
19	6	24	10				O=C(NCCCO)c1cc2ccccc2oc1=O
